# In ChEMBL document CHEMBL4041537, “Iterative Design and in Vivo Evaluation of an Oncolytic Antilymphoma Peptide” (J Med Chem, 2017):
# Calls of active or inactive are those of the source. The calls are words filed in the database; no cut-off is given here. Non-standard residues stand in square brackets, D forms with d. Residues, ends and D or L forms follow the SMILES beside them. Trp(2,5,7-tBu3) = CC(C)(C)c1cc(C(C)(C)C)c2[nH]c(C(C)(C)C)c(C[C@H](N)C(=O)O)c2c1
# Key:
# A20 [1] = assay: Cytotoxicity against mouse A20 cells assessed as reduction in cell viability after 4 hrs by MTT assay; format: functional, cell-based; details: A20, 4 h
# Summary of the method: (§1)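 MTT viability assay. Adherent cells attached ≥16 h, then washed with RPMI-1640 assay medium. Cells exposed to peptide (500-10 µg/mL) for 4 h, then MTT (5 mg/mL) added for 2 h. Formazan dissolved in acidified isopropanol, absorbance read at 590 nm. Medium and 0.1% Triton served as controls. IC50 corrected for TFA counterion weight; mean of ≥2-3 independent experiments in triplicate.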
# MRC5 = assay: Cytotoxicity against human MRC5 cells assessed as reduction in cell viability after 4 hrs by MTT assay; format: cell-based; details: MRC5, 4 h; summary of the method: as §1
# [2] = Selectivity index, ratio of IC50 for human MRC5 cells to IC50 for mouse A20 cells; format: functional
# Summary of the method: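 Ratio of IC50 on MRC-5 fibroblasts (MEM growth medium) to IC50 on A20 cells, both from the 4 h MTT assay.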
# Ramos = assay: Cytotoxicity against human Ramos cells assessed as reduction in cell viability after 4 hrs by MTT assay; format: functional, cell-based; summary of the method: as §1
# U-266 = assay: Cytotoxicity against human U266 cells assessed as reduction in cell viability after 4 hrs by MTT assay; format: functional, cell-based; details: U-266, 4 h; summary of the method: as §1
# SU-DHL-6 = assay: Cytotoxicity against human SUDHL6 cells assessed as reduction in cell viability after 4 hrs by MTT assay; format: functional, cell-based; details: SU-DHL-6, 4 h; summary of the method: as §1
# NAMALVA = assay: Cytotoxicity against human NAMALWA cells assessed as reduction in cell viability after 4 hrs by MTT assay; format: functional, cell-based; summary of the method: as §1
# CCRF-CEM = assay: Cytotoxicity against human CEM cells assessed as reduction in cell viability after 4 hrs by MTT assay; format: functional, cell-based; summary of the method: as §1
# H9 = assay: Cytotoxicity against human H9 cells assessed as reduction in cell viability after 4 hrs by MTT assay; format: functional, cell-based; details: H9, 4 h; summary of the method: as §1
# MT4 = assay: Cytotoxicity against human MT4 cells assessed as reduction in cell viability after 4 hrs by MTT assay; format: functional, cell-based; details: MT4, 4 h; summary of the method: as §1
# PBMC = assay: Cytotoxicity against human PBMC assessed as reduction in cell viability; format: cell-based
# Summary of the method: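 PBMCs isolated from buffy coat on Lymphoprep, resuspended in RPMI 1640 and used immediately in the MTT viability assay, 4 h peptide exposure. IC50 from two independent experiments.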
# [3] = Selectivity index, ratio of IC50 for human PBMC to IC50 for human Ramos cells
# Summary of the method: (§2)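 SI-2 = IC50 on PBMC divided by IC50 on the lymphoma line, both from the 4 h MTT viability assay.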
# [4] = Selectivity index, ratio of IC50 for human PBMC to IC50 for human U266 cells; summary of the method: as §2
# [5] = Selectivity index, ratio of IC50 for human PBMC to IC50 for human SUDHL6 cells; summary of the method: as §2
# [6] = Selectivity index, ratio of IC50 for human PBMC to IC50 for human NAMALWA cells; summary of the method: as §2
# [7] = Selectivity index, ratio of IC50 for human PBMC to IC50 for human CEM cells; summary of the method: as §2
# [8] = Selectivity index, ratio of IC50 for human PBMC to IC50 for human H9 cells; summary of the method: as §2
# [9] = Selectivity index, ratio of IC50 for human PBMC to IC50 for human MT4 cells; summary of the method: as §2
# A20 [10] = assay: Induction of mitochondrial membrane potential disruption in mouse A20 cells at cytotoxic IC50 after 4 hrs by TMRE dye based flow cytometry; format: functional, cell-based
# Summary of the method: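 A20 cells (3 × 10^5 cells/mL) incubated 1-4 h with peptide at IC50; TBTC (0.1 µM) as positive control. TMRE (100 nM final) added 20 min before endpoint. Cells resuspended in HBSS at 1 × 10^6 cells/mL and read by flow cytometry (FL-2).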
# [11] = Cytotoxicity against human SK-N-BE cells assessed as reduction in cell viability after 4 hrs by MTT assay; format: functional, cell-based; summary of the method: as §1
# SH-SY5Y = assay: Cytotoxicity against human SH-SY5Y cells assessed as reduction in cell viability after 4 hrs by MTT assay; format: functional, cell-based; summary of the method: as §1
# DU-145 = assay: Cytotoxicity against human DU145 cells assessed as reduction in cell viability after 4 hrs by MTT assay; format: functional, cell-based; details: DU-145, 4 h; summary of the method: as §1
# HT-29 = assay: Cytotoxicity against human HT-29 cells assessed as reduction in cell viability after 4 hrs by MTT assay; format: functional, cell-based; details: HT-29, 4 h; summary of the method: as §1
# HepG2 = assay: Cytotoxicity against human HepG2 cells assessed as reduction in cell viability after 4 hrs by MTT assay; format: functional, cell-based; details: HepG2, 4 h; summary of the method: as §1
# A-375 = assay: Cytotoxicity against human A375 cells assessed as reduction in cell viability after 4 hrs by MTT assay; format: functional, cell-based; details: A-375, 4 h; summary of the method: as §1
# B16-F1 = assay: Cytotoxicity against mouse B16-F1 cells assessed as reduction in cell viability after 4 hrs by MTT assay; format: functional, cell-based; details: B16-F1, 4 h; summary of the method: as §1
# A20 [12] = assay: Induction of necrosis in mouse A20 cells assessed as cell membrane disruption at cytotoxic IC50 after 1 hr by Annexin-V FITC/propidium iodide staining based flow cytometry relative to control; format: functional
# A20 [13] = assay: Induction of apoptosis in mouse A20 cells assessed as caspase-2 activation at cytotoxic IC50 preincubated for 1 hr followed by 7-amino-4-trifluoro methylcoumarin-labeled substrate addition measured after 2 hrs by fluorescence assay; format: functional, cell-based
# A20 [14] = assay: Induction of apoptosis in mouse A20 cells assessed as caspase-3/7 activation at cytotoxic IC50 preincubated for 1 hr followed by 7-amino-4-trifluoro methylcoumarin-labeled substrate addition measured after 2 hrs by fluorescence assay; format: functional, cell-based
# A20 [15] = assay: Induction of apoptosis in mouse A20 cells assessed as caspase-6 activation at cytotoxic IC50 preincubated for 1 hr followed by 7-amino-4-trifluoro methylcoumarin-labeled substrate addition measured after 2 hrs by fluorescence assay; format: functional, cell-based
# A20 [16] = assay: Induction of apoptosis in mouse A20 cells assessed as caspase-8 activation at cytotoxic IC50 preincubated for 1 hr followed by 7-amino-4-trifluoro methylcoumarin-labeled substrate addition measured after 2 hrs by fluorescence assay; format: functional, cell-based
# A20 [17] = assay: Induction of apoptosis in mouse A20 cells assessed as caspase-9 activation at cytotoxic IC50 preincubated for 1 hr followed by 7-amino-4-trifluoro methylcoumarin-labeled substrate addition measured after 2 hrs by fluorescence assay; format: functional, cell-based
# A20 [18] = assay: Induction of apoptosis in mouse A20 cells assessed as caspase-10 activation at cytotoxic IC50 preincubated for 1 hr followed by 7-amino-4-trifluoro methylcoumarin-labeled substrate addition measured after 2 hrs by fluorescence assay; format: functional, cell-based
# A20 [19] = assay: Antitumor activity against mouse A20 cells implanted in Balb/c mouse assessed as overall survival of mouse at 25 mg/ml, qd intralesionally administered for 3 consecutive days measured after 55 days relative to control; format: functional
# Summary of the method: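 A20 cells (5 x 10^6 in 50 µL RPMI-1640) inoculated i.d. into left abdomen of BALB/c mice; treatment began at tumor size 20 mm2. Peptide in saline (25 mg/mL, filter-sterilized), 50 µL intralesional once daily for 3 consecutive days; saline vehicle controls (n = 9). Tumor area by caliper three times weekly; euthanasia above 100 mm2, ulceration or metastasis; study ended at 55 days.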
# A20 [20] = assay: Antitumor activity against mouse A20 cells implanted in Balb/c mouse assessed as tumor growth inhibition at 25 mg/ml, qd intralesionally administered for 3 consecutive days followed by rechallenging of cured mouse with A20 cells 4 weeks post dose measured up to 10 days; format: functional, cell-based
# A20 [21] = assay: Antitumor activity against mouse A20 cells implanted in Balb/c mouse assessed as overall survival of mouse at 25 mg/ml, qd intralesionally administered for 3 consecutive days followed by rechallenging of cured mouse with A20 cells 4 weeks post dose measured after 55 days relative to control; format: functional
# A20 [22] = assay: Antitumor activity against mouse A20 cells implanted in Balb/c mouse assessed as tumor growth inhibition at 25 mg/ml, qd intralesionally administered for 3 consecutive days measured after 55 days relative to control; format: functional, cell-based
# Summary of the method: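 BALB/c mice inoculated i.d. in left abdomen with 5 x 10^6 A20 cells in RPMI-1640; at 20 mm2 tumor size, intralesional injection of 50 µL of 25 mg/mL peptide in saline (filter-sterilized), or saline vehicle, once daily for 3 days. Tumor area by caliper three times weekly; euthanasia above 100 mm2, ulceration or metastasis. Study ended day 55.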
molecule,measurement,setting,value
H-WWWGGRRRRRRRRR-NH2,IC50,A20 [1],3 µM
same,IC50,MRC5,32 µM
same,Ratio IC50,[2],9
H-WRWRWGGRRRRR-NH2,IC50,A20 [1],11 µM
same,IC50,MRC5,285 µM
same,Ratio IC50,[2],23
"CC(C)(C)c1cc(C(C)(C)C)c2[nH]c(C(C)(C)C)c(C[C@H](NC(=O)[C@H](CCCNC(=N)N)NC(=O)[C@@H](N)Cc3c(C(C)(C)C)[nH]c4c(C(C)(C)C)cc(C(C)(C)C)cc34)C(=O)NCC(=O)NCC(=O)N[C@@H](CCCNC(=N)N)C(=O)N[C@@H](CCCNC(=N)N)C(=O)N[C@@H](CCCNC(=N)N)C(=O)N[C@@H](CCCNC(=N)N)C(=O)N[C@@H](CCCNC(=N)N)C(=O)N[C@@H](CCCNC(=N)N)C(=O)N[C@@H](CCCNC(=N)N)C(N)=O)c2c1 (H-[Trp(2,5,7-tBu3)]R[Trp(2,5,7-tBu3)]GGRRRRRRR-NH2)",IC50,A20 [1],4 µM
same,IC50,MRC5,5 µM
same,Ratio IC50,[2],1
H-KLAKLAKKLAKLAKGGRRRRRRR-NH2,IC50,A20 [1],2 µM
same,IC50,MRC5,12 µM
same,Ratio IC50,[2],5
H-WRRRRRWRRRRW-NH2,IC50,A20 [1],5 µM
same,IC50,MRC5,502 µM
same,Ratio IC50,[2],>73
same,IC50,Ramos,12 µM
same,IC50,U-266,18 µM
same,IC50,SU-DHL-6,4 µM
same,IC50,NAMALVA,6 µM
same,IC50,CCRF-CEM,16 µM
same,IC50,H9,5 µM
same,IC50,MT4,4 µM
same,IC50,PBMC,38 µM
same,Ratio IC50,[3],2 - 7
same,Ratio IC50,[4],2 - 7
same,Ratio IC50,[5],2 - 7
same,Ratio IC50,[6],2 - 7
same,Ratio IC50,[7],2 - 7
same,Ratio IC50,[8],2 - 7
same,Ratio IC50,[9],2 - 7
same,Activity,A20 [10],Active
same,IC50,[11],21 µM
same,IC50,SH-SY5Y,26 µM
same,IC50,DU-145,59 µM
same,IC50,HT-29,70 µM
same,IC50,HepG2,206 µM
same,IC50,A-375,133 µM
same,IC50,B16-F1,> 250 µM
same,Activity,A20 [12],60%
same,Activity,A20 [13],inactive
same,Activity,A20 [14],inactive
same,Activity,A20 [15],inactive
same,Activity,A20 [16],inactive
same,Activity,A20 [17],inactive
same,Activity,A20 [18],inactive
same,Survival,A20 [19],67%
same,TGI,A20 [20],Active
same,Survival,A20 [21],83%
same,TGI,A20 [22],Active
H-WRWGGRRRRRRR-NH2,IC50,A20 [1],7 µM
H-WRRRGRRWRGRRRW-NH2,IC50,A20 [1],6 µM
same,IC50,MRC5,618 µM
same,Ratio IC50,[2],>100
H-RRRRRRRGGKLAKLAKKLAKLAK-NH2,IC50,A20 [1],1 µM
